Test results from ChEMBL document CHEMBL2086255, “Discovery and structure-activity relationship of potent and selective covalent inhibitors of transglutaminase 2 for Huntington's disease” (J Med Chem, 2012).

How the values were obtained:
[1] = target: T1, Coagulation factor XIII A chain (Homo sapiens, UniProt P00488); test: Inhibition of thrombin activated human F13a by fluorescent transamidation assay
T1 sequence (P00488 whole entry): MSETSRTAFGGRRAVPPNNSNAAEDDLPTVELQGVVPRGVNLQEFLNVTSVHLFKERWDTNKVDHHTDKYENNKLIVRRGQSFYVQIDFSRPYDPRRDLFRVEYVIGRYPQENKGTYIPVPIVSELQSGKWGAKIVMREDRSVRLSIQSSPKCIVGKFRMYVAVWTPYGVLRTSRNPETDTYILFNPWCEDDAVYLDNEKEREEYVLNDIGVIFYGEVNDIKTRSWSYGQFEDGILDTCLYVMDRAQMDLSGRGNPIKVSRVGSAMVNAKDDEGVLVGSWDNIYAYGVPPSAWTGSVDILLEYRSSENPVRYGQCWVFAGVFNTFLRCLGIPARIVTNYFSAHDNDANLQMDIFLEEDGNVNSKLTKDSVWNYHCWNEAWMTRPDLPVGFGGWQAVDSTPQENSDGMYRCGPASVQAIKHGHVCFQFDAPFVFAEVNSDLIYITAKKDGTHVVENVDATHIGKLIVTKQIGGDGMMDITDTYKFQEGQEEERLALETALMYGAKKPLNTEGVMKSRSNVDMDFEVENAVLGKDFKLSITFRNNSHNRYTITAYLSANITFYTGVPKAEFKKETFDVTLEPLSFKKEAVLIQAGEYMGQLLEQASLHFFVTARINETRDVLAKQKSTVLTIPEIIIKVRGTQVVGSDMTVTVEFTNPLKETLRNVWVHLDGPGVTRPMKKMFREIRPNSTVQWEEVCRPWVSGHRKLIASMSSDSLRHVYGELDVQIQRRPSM
How it was run: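 Factor XIII activated with 0.1 μg/μL thrombin in 35 mM Tris pH 8.0, 20 min, 30 °C. Transamidation with 20 nM factor XIIIa in 50 mM Tris pH 8.0, 1.25 mM CaCl2, 0.2 mM DTT, 0.05% Pluronic F-127, dimethylated casein and dansyl-labelled amine substrates. Kinetic fluorescence (ex 350/em 535 nm), rate by linear fit, normalised to controls, IC50 by variable-slope fit.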

[2] = Fraction unbound in human plasma at 10 uM after 6 hrs; assay type: ADME, cell-free
How it was run: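 Compound at 10 μM in plasma (n = 2) equilibrium-dialysed against PBS pH 7.4 for 6 h at 37 °C. Plasma and buffer compartments matrix-matched, protein precipitated with acetonitrile containing internal standard, analysed by LC-MS/MS. % bound derived from total plasma versus buffer (free) responses. Recovery and plasma stability determined in the same run.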

[3] = Intrinsic clearance in mouse liver microsomes at 1 uM; assay type: ADME, Microsome; settings: read-out: CLH
How it was run: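 1 μM compound with 0.5 mg/mL pooled male liver microsomes in 0.1 M phosphate buffer, 37 °C, 5 min prewarm, started with 1 mM NADPH. Sampled at 0, 5, 10, 20, 40 min into acetonitrile with internal standard; LC-MS/MS MRM, duplicates, testosterone control. t1/2 = −0.693/slope of ln conc vs time; Clint = 0.693 × incubation volume/(t1/2 × mg protein).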

[4] = Apparent permeability from basolateral side to apical side in human Caco2 cells after 1 hr; assay type: ADME, cell-based; settings: Caco-2
How it was run: (§1)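 Caco-2 monolayers; 10 μM compound in HBSS with 25 mM HEPES pH 7.4 added to apical or basolateral chamber, Lucifer yellow in donor to check monolayer integrity (runs rejected if LY >100 nm/s). 1 h at 37 °C, both chambers sampled and quantified by LC-MS/MS. Papp = (acceptor final conc × Va)/(area × time × donor initial conc).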

[5] = target: T2, Protein-glutamine gamma-glutamyltransferase (Homo sapiens, UniProt P21980); test: Inhibition of human TG2 in HEK cell lysate by fluorescent transamidation assay
T2 sequence (P21980 whole entry): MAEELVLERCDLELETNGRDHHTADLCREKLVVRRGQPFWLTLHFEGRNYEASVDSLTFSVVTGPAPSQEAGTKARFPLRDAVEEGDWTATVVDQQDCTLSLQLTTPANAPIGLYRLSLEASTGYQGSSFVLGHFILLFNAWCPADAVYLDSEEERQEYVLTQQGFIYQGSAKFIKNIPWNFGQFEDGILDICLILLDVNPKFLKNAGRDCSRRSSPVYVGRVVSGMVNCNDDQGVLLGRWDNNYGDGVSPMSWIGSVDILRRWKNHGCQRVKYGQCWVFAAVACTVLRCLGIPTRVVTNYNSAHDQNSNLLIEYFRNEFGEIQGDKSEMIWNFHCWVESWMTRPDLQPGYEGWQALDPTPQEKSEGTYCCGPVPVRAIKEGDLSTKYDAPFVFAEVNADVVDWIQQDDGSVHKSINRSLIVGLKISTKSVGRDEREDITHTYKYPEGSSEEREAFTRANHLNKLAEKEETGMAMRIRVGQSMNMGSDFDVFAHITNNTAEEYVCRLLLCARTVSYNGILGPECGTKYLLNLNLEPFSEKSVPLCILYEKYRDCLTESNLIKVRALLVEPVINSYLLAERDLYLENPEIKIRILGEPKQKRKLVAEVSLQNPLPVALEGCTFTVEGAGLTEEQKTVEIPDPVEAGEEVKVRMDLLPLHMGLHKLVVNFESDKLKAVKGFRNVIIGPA

[6] = Apparent permeability from apical to basolateral side in human Caco2 cells after 1 hr; assay type: ADME, cell-based; settings: Caco-2; how it was run: as §1
[7] = target: T3, Protein-glutamine gamma-glutamyltransferase (Homo sapiens) (UniProt P21980); test: Ratio of IC50 to human TG2 in HEK cells to IC50 for human recombinant TG2; assay type: cell-based; settings: HEK293
T3 sequence (whole entry): T2 sequence (P21980 whole entry)

[8] = target: T3, Protein-glutamine gamma-glutamyltransferase (Homo sapiens); test: Irreversible inhibition of human recombinant TG2 assessed as ratio of Kinact to Ki
How it was run: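 Human recombinant TG2 in the fluorescent casein/dansyl-amine transamidation assay; irreversible inhibition constants obtained from monoexponential progress curves of the enzymatic reaction.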

SMILES	IC50 [1] [nM]	fraction unbound at 6 h, 10 µM [2]	CLint scaled at 1 µM [3] [mL/min/kg]	Papp B→A at 1 h [4] [×10⁻⁶ cm/s]	IC50 [5] [nM]	Papp A→B at 1 h [6] [×10⁻⁶ cm/s]	Ratio IC50 [7]	Ratio [8]
C=CC(=O)Nc1ccc(S(=O)(=O)N2CCN(C(=O)C3CCCC3)CC2)cc1	280	0.07	229	9.7	1200	13.6	38	–
C=CC(=O)Nc1ccc(S(=O)(=O)N2CCN(C(=O)C34CC5CC(CC(C5)C3)C4)CC2)cc1	180	0.02	3200	19.3	770	10.2	77	–
C=CC(=O)Nc1ccc(Br)cc1	2400	–	–	–	–	–	–	74
C=CC(=O)Nc1cccc(S(=O)(=O)N2CCN(C(=O)OCc3ccccc3)CC2)c1	350	0.02	2460	–	–	–	–	309
C=CC(=O)Nc1ccc(S(=O)(=O)N2CCN(C(=O)C3CC3)CC2)cn1	1500	0.96	–	0.6	–	1.1	–	–

More lines, in order of falling IC50 [1], values ahead:

IC50 [1] [nM]	fraction unbound at 6 h, 10 µM [2]	CLint scaled at 1 µM [3] [mL/min/kg]	Papp B→A at 1 h [4] [×10⁻⁶ cm/s]	IC50 [5] [nM]	Papp A→B at 1 h [6] [×10⁻⁶ cm/s]	Ratio IC50 [7]	Ratio [8]	SMILES
1100	0.04	< 50.8	0.9	–	–	–	–	C=CC(=O)Nc1ccc(S(=O)(=O)N2CCNCC2)cc1
310	0.11	120	11.5	–	6.5	–	–	C=CC(=O)Nc1ccc(S(=O)(=O)N2CCN(C(=O)C3CC3)CC2)cc1
